Assay: Toxicity liver stage against HepG2, at 10uM
Assay type: cell-based
Design: test concentration 10 uM, cell line HepG2-A16-CD81EGFP
Conditions: human, HepG2-A16-CD81EGFP cells; read-out: INHIBITION
Summary of the method: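 Uninfected HepG2-A16-CD81EGFP cells, 3 × 10^3 per well, 1536-well, plated on prespotted compound at 10 μM final, parasite-free screening media added to match infected plates; puromycin 10 μM positive, DMSO 0.5% negative; run in parallel with 48 h PbLuc assay at 37 °C, 5% CO2; viability by CellTiter-Glo luminescence, normalized to controls.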

Compound | cytotoxicity at 10 µM
CCCS(=O)(=O)N1CCN(Cc2ccco2)CC1 | 4.28%
Cc1ccc(-c2c[nH]c([C@@H]3COCCN3Cc3cccnc3)n2)cc1 | 0.283%
O=C(NCCC1=CCCCC1)c1ccc(-n2cccc2)nc1 | -1.46%
CC1CN(c2ncccc2C(=O)N[C@@H]2CCCc3ccccc32)CCN1 (some centres not stated) | 10.7%
O=C1Nc2ccccc2/C1=C1\CCCCCN1 | 13.6%
CSCCC(Nc1nc(C)cc(C)n1)C(=O)NC(C)(C)CO (configuration not stated) | -5.15%
CNCc1ccc(Oc2cncc(C)n2)cc1 | 7.1%
CCN1C(=O)CCC12CCN(S(=O)(=O)c1ccccc1)CC2 | -4.9%
CC(C)C(=O)NC1COC2(CCN(C(=O)c3cccnc3)CC2)C1 (configuration not stated) | 4.26%
Cn1cccc1C(=O)N1C[C@H]2CN(Cc3cccnc3)C[C@H]2C1 | 3.94%
O=C(C1CCOCC1)N1CC[C@@H](O)[C@@H]1Cc1ccncc1 | -2.36%
c1cc(CN2CCc3c(CN4CCCC4)n[nH]c3C2)ccn1 | -10.5%
Cc1ncnc2c1CCN(C(=O)c1cccnc1)CC2 | 8.36%
CN1CCN(C(=O)c2cc(-c3cnc(N4CCCC4)nc3)cn2C)CC1 | -1.43%
CC(C)NC(=O)N1CCN(C(=O)NC(C)C)CC2(CNC(=O)C2)C1 | 3.3%
Cc1cc(O)c(OCC(=O)/N=c2/[nH]c3c(s2)CCC3)cn1 | 10.4%
Cc1n[nH]c2c1C(c1cnn(C)c1)SCC(=O)N2 (configuration not stated) | 7.7%
CS(=O)(=O)Nc1nn(Cc2ccc(F)cc2)cc1Br | 5.88%
Cc1nn(Cc2ccc(C(=O)NCCCN3CCCC3=O)o2)c(C)c1Cl | -10.2%
COc1ccc(C)cc1Nc1nc2c(C)nn(C)c2c(=O)n1C | 3.96%
O=C(CCn1ncc2c(Cl)cccc21)NCCCn1cccn1 | 6.25%
Cc1cc(C(=O)NCc2cccs2)nc(N2CCCC2)n1 | -0.438%
Cc1noc(C)c1-c1cc(CCC2CN(CCC(N)=O)CCO2)ncn1 (configuration not stated) | 6.11%

Compound | cytotoxicity at 10 µM
CCC(=O)N1CCCCC1c1nc(O)c2c(n1)CN(C(C)=O)CC2 (configuration not stated) | 0.525%
Cc1ccnn1CCC(=O)N1CCCC2(C1)NC(=O)c1ccccc1O2 (configuration not stated) | -0.776%
Cc1nn(C)cc1NC(=O)CN1CCC(Oc2cnccn2)CC1 | -4.19%
CNc1cc(C)nc(C2CCN(CCO)CC2)n1 | 1.56%
CC(=O)N1CCC(c2nn(C)c3nccnc23)C1 (configuration not stated) | -21.1%
CN(C)C(=O)CCc1cncc(C2CCCN2Cc2ccccn2)n1 (configuration not stated) | -3.94%
OCCN(CCO)Cc1ccc(Br)c2cccnc12 | 0.14%
CC(C)(C)NC(=O)CNc1ncccn1 | -5.09%
c1csc(-c2noc(CCCNC3CCc4ncnn4C3)n2)c1 (configuration not stated) | -1.36%
CNC(=O)Cc1noc(-c2cc3c(s2)CCC(C)(C)C3)n1 | 3.57%
N#CCCN(CC1CCOC1)S(=O)(=O)c1c(F)cccc1Cl (configuration not stated) | -2.58%
O=C(NC1(C(=O)NCC2CC2)CCCC1)C1Cc2cc(F)ccc2O1 (configuration not stated) | 8%
Cc1c(NC(=O)NCCO)cccc1OC1CCCC1 | -2.25%
CCOCCC(=O)N(CCC#N)c1ccc(C)c(C)c1 | 4.06%
CCCN(CC(F)(F)F)S(=O)(=O)c1cc(C(N)=O)n(C)c1 | -4.15%
Cc1ccc(S(=O)(=O)N2CCOCC2C#N)cc1Br (configuration not stated) | 6.08%
CNC(=O)C1CCCN1C(=O)NCCCc1cccc(F)c1 (configuration not stated) | 2.75%
CC(C)(C)c1nccc(N2CCCCC2CCNS(C)(=O)=O)n1 (configuration not stated) | 8.83%
CC(CNC(=O)c1nnn(-c2ccccc2)c1C(F)(F)F)N(C)C (configuration not stated) | 2.19%
CCn1nc(C)cc1C(=O)OCCNC(=O)c1ccccc1 | 1.44%
O=C(NCC1(O)CCSCC1)c1ccoc1 | -6.61%
CCCNC(=O)CCNc1cncc(-n2nc(C)cc2C)n1 | 5.3%
Cc1ccc(F)cc1C(=O)N1CCN(S(C)(=O)=O)[C@@H](C)C1 | -2.53%

Compound | cytotoxicity at 10 µM
Cc1occc1CNC(=O)C1CCN(C(=O)OC(C)(C)C)C1 (configuration not stated) | 3.67%
CC(C)(C)c1noc(CN2CCN(C(=O)c3ccco3)CC2)n1 | -15.8%
COCCN1CCCN(C(=O)c2scnc2C)CC1 | 5.27%
Cc1ccc(CNCC2CCN(CCO)CC2)cc1 | -6.14%
Cc1nccn1-c1cc(CNC(=O)COCC2CC2)ccn1 | 2.37%
CS(=O)(=O)CCN(CC1CCCO1)C1CCCC1 (configuration not stated) | 4.4%
Brc1csc(CNCc2nnc3n2CCC3)c1 | 5.63%
Cc1ccc(C(C)(O)CNC(=O)c2scnc2C)o1 (configuration not stated) | -1.42%
COCc1ccccc1CNC(=O)CNc1ccccc1C(C)=O | 3.49%
COCCOc1ccc(NCc2cccc3cn[nH]c23)cn1 | 5.04%
CCC1CN(c2ncnc3nc[nH]c23)CCO1 (configuration not stated) | 19.5%
O=S(=O)(c1cccnc1)N1CCC(OCCCc2ccccc2)C1 (configuration not stated) | 9.31%
CSCC(=O)NC1CCN(C(C)c2ccccc2)CC1 (configuration not stated) | 3.63%
Nc1cc2c(nn1)CCN(C(=O)c1ccc(Oc3cccnc3)cc1)C2 | 6.27%
Cc1[nH]ncc1CCCNC(=O)N1CCOC(C)C1 (configuration not stated) | 3.14%
O=C(NCc1cccnc1N1CCCCC1)c1ccc2c(c1)OCO2 | -3.76%
Cc1cc(NS(=O)(=O)c2cnc3onc(C)c3c2)no1 | 4.43%
O=C1NCCO[C@H]2CN(C(=O)Cc3ccco3)CC[C@@H]12 | -105%
O=C(c1ccnnc1)N1C[C@H](OCC2CC2)[C@H]2COC[C@H]21 | 0.0658%
COCC1CC2(CCN(Cc3ccccn3)CC2)CN1C(C)C (configuration not stated) | -7.16%
CC(=O)Nc1nc(C)c(S(=O)(=O)NCCc2ccccn2)s1 | -5%
COc1ccc2c(c1)CC(C(=O)N(C)CCCc1cnn(C)c1)CO2 (configuration not stated) | -7.55%
C=C(C)COc1ccccc1C(=O)NCc1nc(C)cc(=O)[nH]1 | -3.7%

Compound | cytotoxicity at 10 µM
CC1(Cc2ccc3c(c2)OCO3)CCCN(S(=O)(=O)N2CCCC2)C1 (configuration not stated) | -0.788%
COc1ccccc1OC1CN(C(=O)CN(C)Cc2ccncc2)C1 | -3.09%
O=C(CCN1CCOC(C(F)(F)F)C1)NCc1ccc(Cl)cc1 (configuration not stated) | -9.93%
CN1CCC(O)(CNC(=O)c2cc(COc3cccc(F)c3)[nH]n2)CC1 | 2.91%
CN(C)S(=O)(=O)NCc1nc(-c2cccc(F)c2)c(-c2ccccn2)[nH]1 | -7.76%
CCCc1nc(CN(CC)C(=O)c2ccc3ncsc3c2)no1 | 9.65%
COc1ccc(C(C)n2ccnc2-c2cc3n(n2)CCCNC3)cc1F (configuration not stated) | -3.06%
O=C1O[C@@H]2CN(c3ccc(Cl)cn3)C[C@@H]2N1CCc1ccc(F)cc1 | -2.77%
O=C(NCc1cc2n(n1)CCCNC2)C1(c2ccccc2)CCCCC1 | -10.6%
FC(F)(F)c1ccnc(N2CCCN(Cc3ccccn3)CC2)n1 | -3.5%
O=S(=O)(NCc1ccccc1)N(Cc1ccccn1)CC1CCCO1 (configuration not stated) | 1.62%
Cc1nn2c(NCC(=O)NC3CC3)cc(-c3ccccc3)nc2c1C | -5.1%
CC(=O)Nc1ccc(C(=O)Nc2cnc3n2CCCC3)cc1C | 0.271%
Cc1ccc(OCC(C)NS(C)(=O)=O)cc1 (configuration not stated) | 14.8%
Cc1ccccc1N1CCCN(C(=O)c2cn(C)c3ccccc23)CC1 | -11.2%
COCCc1noc(CN2CCCCC2Cn2cccn2)n1 (configuration not stated) | -1.3%
CN(C)C(=O)c1cccc(CN2CCOC(Cn3cccn3)C2)c1 (configuration not stated) | -0.29%
CCc1ccc(C(=O)N2CCCCC2Cn2cccn2)o1 (configuration not stated) | -6.8%
COc1cc(C(=O)N2CCCC2c2noc(C(C)C)n2)on1 (configuration not stated) | -12.4%
c1cc(COc2ccc(CNC3CCc4ncnn4C3)cc2)ccn1 (configuration not stated) | -0.279%
CNc1cc(N2CCCC2CNCc2cscn2)ncn1 (configuration not stated) | -0.426%
c1ccc(Cc2noc(CN3CCCC(Cn4cncn4)C3)n2)cc1 (configuration not stated) | -2.38%
Cc1ncc(C(=O)N2CCCC(n3cccn3)C2)s1 (configuration not stated) | -5.8%

Compound | cytotoxicity at 10 µM
CN(C)c1cc(CNC(=O)Nc2nncs2)ccn1 | -20.5%
Cc1nc(C)n(CC2CCCN(CCC(=O)N3CCOCC3)C2)n1 (configuration not stated) | -6.7%
CC(C)C(=O)NCc1ccc(-n2cncn2)nc1 | 0.239%
CNS(=O)(=O)c1ccc(C(=O)N2CCCC2c2ccccc2)o1 (configuration not stated) | -7.67%
Cc1nc(-c2ccc(F)c(F)c2)cc(C2CCNCC2)n1 | 2.04%
CCOCC1CN(Cc2ccccn2)Cc2nn(CC3CC3)cc21 (configuration not stated) | -0.966%
COCC(=O)NC1CC2(CCN(CC3CC3)CC2)Oc2ccccc21 (configuration not stated) | -2.6%
O=C(C1CCCCC1)N1CCCC2(CCN(c3cnccn3)CC2)C1 | 6.59%
CN(C)C(=O)CO[C@@H]1CN(Cc2ccccc2F)[C@@H]2CCCO[C@@H]21 | -3.81%
CCOC1COC2(CCN(Cc3ccco3)CC2)C1 (configuration not stated) | -2.98%
CC(C)C1COC2(CCN(Cc3ccco3)CC2)C1 (configuration not stated) | -3.57%
Cc1nnc([C@]23COC[C@H]2CN(S(=O)(=O)c2cccnc2)C3)o1 | -97.8%
O=C(c1cccnc1)N1CCC2(CC1)COC(COc1ccccn1)C2 (configuration not stated) | -0.735%
COCCN1CCN(c2ccc(C)nn2)Cc2cccnc21 | -3.68%
O=C(c1ccc(F)cc1)N1CCN2C[C@H](OCc3ccccn3)C[C@H]2C1 | 2.8%
Cc1ccccc1C(=O)N1C[C@@H]2OCCN(c3ncccn3)[C@@H]2C1 | 29.5%
CS(=O)(=O)NC[C@@H]1OC[C@H]2CN(C(=O)c3ccccn3)CC[C@H]21 | -7.47%
O=C(CC1CC1)N[C@@H]1CN(Cc2ccco2)C[C@@H]2CCCO[C@@H]21 | -1.63%
CCc1nc(C)cc(N2CCN(C(=O)[C@@H]3C[C@H]4C=C[C@@H]3C4)CC2)n1 | 5.68%
Cc1ccc(C(=O)N2[C@@H]3CC[C@H]2CC(=O)N(C)C3)c(=O)[nH]1 | 4.23%

From ChEMBL document CHEMBL4513216, “Probing the Open Global Health Chemical Diversity Library for Multistage-Active Starting Points for Next-Generation Antimalarials” (ACS Infect Dis, 2020)
